PMC9847367 (European Journal of Medicinal Chemistry, 2023)
Counter-ions that a name gives are not always drawn.

Tests used:
[1] = target: chymotrypsin (Bos taurus, UniProt P00766); experiment: Enzymatic selectivity assay against chymotrypsin; assay type: biochemical
Method in brief: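 Bovine chymotrypsin (5 nM final) was preincubated for 10 min with serial dilutions of test compound in phosphate-buffered saline, pH 7.4. The reaction was started with N-succinyl-AAPF-AMC (10 μM final). Fluorescence (ex 380 nm/em 460 nm) was read every 1 min for 10 min. Reaction rates relative to DMSO controls gave the inhibition profiles.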

[2] = target: SARS-CoV-2 3CL^pro (Severe acute respiratory syndrome coronavirus 2, UniProt P0DTD1); assay type: biochemical

SMILES	IC50 [1] [µM]	inhibitory activity with the addition of 4 mM DTT [2]
C/N=c1\nc(-c2ccc(F)cc2)n(-c2ccccc2)s1 [6g, 3-(4-fluorophenyl)-N-methyl-2-phenyl-1,2,4-thiadiazol-5(2H)-imine hydrobromide salt]	> 100	lost their inhibitory activity
C/N=c1\nc(-c2ccccc2)n(-c2ccccc2)s1 [6a, N-methyl-2,3-diphenyl-1,2,4-thiadiazol-5(2H)-imine hydrobromide salt]	> 100	lost their inhibitory activity
